Columns and labels:
Mus musculus [1] = assay: Rectal temperature of mice treated with compound in apomorphine (16 mg/kg injected sc 30 min before temp. recording) after its oral administration at 400 mg/kg, 0.5 hr before rectal temperature measurement; format: functional
How it was run: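 Screening in male Swiss albino mice (20–22 g): 400 mg/kg compound orally; apomorphine 16 mg/kg sc 30 min before recording. Rectal temperature read at 0.5, 2, 4 h after dosing; value reported at time of peak activity (generally 0.5 h). Groups of 8–20 mice; standard errors 1–3% of mean.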

Mus musculus [2] = organism: Mus musculus; assay: Dose of compound required to reduce apomorphine-induced hypothermia by 50% in mice by hypothermia (Apo 16)test; format: functional
How it was run: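 Male Swiss albino mice, 20–22 g; apomorphine 16 mg/kg sc 30 min before rectal temperature recording. Compound given orally, tested at time of peak activity (0.5–2 h). […] Groups of 8–20 mice.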

[3] = Dose of compound required in mg/kg to induce lethality in 50% of mice after 14 days; format: ADME, organism-based; conditions: mouse, in vivo
How it was run: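 Male Swiss albino mice, 20–22 g, dosed orally; deaths followed for up to 2 weeks (14 days) after administration. Groups of 8–20 mice.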

Mus musculus [4] = assay: Dose required to reduce reserpine induced hypothermia was measured after sc administration of reserpine at 2.5 mg/kg, 18 hr before the rectal-temperature recording in mice; format: functional; design: unit: mg/kg; conditions: reserpine 2.5 mg/kg sc; route oral
How it was run: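 Male Swiss albino mice, 20–22 g; reserpine 2.5 mg/kg sc 18 h before rectal temperature recording. Compound given orally at time of peak activity, generally 0.5 h before recording. Groups of 8–20 mice.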

Mus musculus [5] = assay: Compound was evaluated after 24 hr for physostigmine induced lethality upon oral administration 60 min before intraperitoneal injection of physostigmine (0.9 mg/kg) in mice at 600 mg/kg; format: ADME, organism-based; design: dose 600 mg/kg, route oral; conditions: in vivo
How it was run: (§1)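 Male Swiss albino mice, 20–22 g; compound given orally 60 min before physostigmine 0.9 mg/kg ip. Lethality scored 24 h after physostigmine injection and expressed as % of group dying. Groups of 8–20 mice; significance vs vehicle by χ2.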

Mus musculus [6] = assay: Compound was evaluated after 24 hr for physostigmine induced lethality upon oral administration 60 min before intraperitoneal injection of physostigmine (0.9 mg/kg) in mice at 200 mg/kg; format: ADME, organism-based; design: dose 200 mg/kg, route oral; conditions: in vivo; how it was run: as §1
Mus musculus [7] = assay: Compound was evaluated after 24 hr for physostigmine induced lethality upon oral administration 60 min before intraperitoneal injection of physostigmine (0.9 mg/kg) in mice at 400 mg/kg; format: ADME, organism-based; design: dose 400 mg/kg, route oral; conditions: in vivo; how it was run: as §1
Mus musculus [8] = assay: Compound was evaluated after 24 hr for physostigmine induced lethality upon oral administration 60 min before intraperitoneal injection of physostigmine (0.9 mg/kg) in mice at 25 mg/kg; format: ADME, organism-based; design: dose 25 mg/kg, route oral; conditions: in vivo; how it was run: as §1

SMILES	Rectal temperature (Mus musculus [1]) [°C]	Min effective dose (Mus musculus [4])	other results
Cc1cc2c(cc1Cl)N(C(=O)CN1CCN(c3ncccn3)CC1)c1ccccc1N(C)S2(=O)=O	32.7		
CN1c2ccccc2N(C(=O)CNC(C)(C)C)c2ccccc2S1(=O)=O	32.2		
CN(C)CCC(=O)N1c2ccccc2N(C)S(=O)(=O)c2ccccc21	36.5	>100	ED50 (Mus musculus [2]): 23.1 mg/kg; LD50 at 336 h [3]: 521 mg/kg
CN(C)CCN1c2ccccc2N(C)S(=O)(=O)c2ccccc21		100	ED50 (Mus musculus [2]): > 100 mg/kg; LD50 at 336 h [3]: 468 mg/kg
CN1c2ccccc2N(C(=O)CN2CCCC2)c2ccccc2S1(=O)=O	34.2		
CCN1c2ccccc2N(C(=O)CN(C)C)c2ccccc2S1(=O)=O	35.1		
Cc1cc2c(cc1Cl)N(C(=O)CN1CCN(c3ccccc3)CC1)c1ccccc1N(C)S2(=O)=O	34.5		
Cc1cc2c(cc1Cl)N(C(=O)CN1CCN(CCO)CC1)c1ccccc1N(C)S2(=O)=O	34.1		
CC1CCN(CC(=O)N2c3ccccc3N(C)S(=O)(=O)c3ccccc32)CC1	33.2		
CN(C)CCCN1c2ccccc2N(C)S(=O)(=O)c2ccccc21		>100	ED50 (Mus musculus [2]): 4.9 mg/kg; LD50 at 336 h [3]: 655 mg/kg
CCCN1c2ccccc2N(C(=O)CN(C)C)c2ccccc2S1(=O)=O	35.8		
CN(C)CC(=O)N1c2cc(Cl)ccc2N(C)S(=O)(=O)c2ccccc21	37.4	>100	ED50 (Mus musculus [2]): 50.6 mg/kg
CN1c2ccccc2N(C(=O)CN2CCOCC2)c2ccccc2S1(=O)=O	33.9		
Cc1ccc2c(c1)N(C(=O)CN(C)C)c1ccccc1S(=O)(=O)N2C	38.8	100	ED50 (Mus musculus [2]): 14.4 mg/kg; LD50 at 336 h [3]: 1730 mg/kg
CCN(CC)CC(=O)N1c2ccccc2N(C)S(=O)(=O)c2ccccc21	37.4	>100	ED50 (Mus musculus [2]): 23 mg/kg; LD50 at 336 h [3]: > 2000 mg/kg
CN(C)CC(=O)N1c2ccccc2N(C)S(=O)(=O)c2cc(Cl)ccc21	37.7	>100	ED50 (Mus musculus [2]): 54.5 mg/kg
CNCC(=O)N1c2ccccc2N(C)S(=O)(=O)c2ccccc21	38.2	100	ED50 (Mus musculus [2]): 12 mg/kg; LD50 at 336 h [3]: 789 mg/kg

SMILES	Rectal temperature (Mus musculus [1]) [°C]	Min effective dose (Mus musculus [4])	other results
CN1c2ccccc2N(C(=O)CN)c2ccccc2S1(=O)=O	36.1		
Cc1ccc2c(c1)N(C(=O)CN(C)C)c1ccccc1N(C)S2(=O)=O	35.2		
CN(C)CC(=O)N1c2ccccc2N(C)S(=O)(=O)c2ccc(Cl)cc21	35.4		
CN1c2ccccc2N(C(N)=O)c2ccccc2S1(=O)=O	33.8		
CC(C)NCC(=O)N1c2ccccc2N(C)S(=O)(=O)c2ccccc21	34.1		
CN1CCN(CC(=O)N2c3ccccc3N(C)S(=O)(=O)c3ccccc32)CC1	34.4		
CN(C)CC(=O)N1c2ccccc2N(C)S(=O)(=O)c2ccc(C(F)(F)F)cc21	34.8		
CN1c2ccccc2N(C(=O)CN2CCN(CCO)CC2)c2ccccc2S1(=O)=O	34.4		
CN(C)C(=O)N1c2ccccc2N(C)S(=O)(=O)c2ccccc21	33.7		
Cc1cc2c(cc1Cl)N(C(=O)CN1CCN(C)CC1)c1ccccc1N(C)S2(=O)=O	32.5		
COc1ccc2c(c1)N(C(=O)CN(C)C)c1ccccc1N(C)S2(=O)=O	33.6		
CN(C)CC(=O)N1c2ccccc2N(C)S(=O)(=O)c2ccccc21	38.7	25	LD50 at 336 h [3]: 1920 mg/kg; Lethality (Mus musculus [5]): 90%; Lethality (Mus musculus [6]): 95%; Lethality (Mus musculus [7]): 95%
Cc1cc2c(cc1Cl)N(C(=O)CNC(C)C)c1ccccc1N(C)S2(=O)=O	33.1		
Cc1cc2c(cc1Cl)N(C(=O)CN(C)C)c1ccccc1N(C)S2(=O)=O	35.8		
CN(C)CC(=O)N1c2ccc(Cl)cc2N(C)S(=O)(=O)c2ccccc21	39.5	>100	ED50 (Mus musculus [2]): 23.5 mg/kg; LD50 at 336 h [3]: 1420 mg/kg
CN(C)CCC=C1c2ccccc2CCc2ccccc21 [AMITRIPTYLINE]			Lethality (Mus musculus [8]): 37%
CN(C)CCCN1c2ccccc2CCc2ccccc21 [IMIPRAMINE]		4	ED50 (Mus musculus [2]): 3.7 mg/kg

Source: ChEMBL document CHEMBL1125923, “New dibenzothiadiazepine derivatives with antidepressant activities” (J Med Chem, 1991)
